Reference: ChEMBL document CHEMBL3351887, “'Click' assembly of glycoclusters and discovery of a trehalose analogue that retards Aβ40 aggregation and inhibits Aβ40-induced neurotoxicity” (Bioorg Med Chem Lett, 2014)

Assays:
[1] = target: Amyloid-beta precursor protein (Homo sapiens) (UniProt P05067); experiment: Inhibition of amyloid beta-40 aggregation (unknown origin) assessed as extension of lag phase of Abeta40 aggregation at 100 uM by ThT fluorescence assay; parameters: scale not given: the % may be the effect or the level left
Chain of Amyloid-beta precursor protein (Homo sapiens) (P05067 whole entry): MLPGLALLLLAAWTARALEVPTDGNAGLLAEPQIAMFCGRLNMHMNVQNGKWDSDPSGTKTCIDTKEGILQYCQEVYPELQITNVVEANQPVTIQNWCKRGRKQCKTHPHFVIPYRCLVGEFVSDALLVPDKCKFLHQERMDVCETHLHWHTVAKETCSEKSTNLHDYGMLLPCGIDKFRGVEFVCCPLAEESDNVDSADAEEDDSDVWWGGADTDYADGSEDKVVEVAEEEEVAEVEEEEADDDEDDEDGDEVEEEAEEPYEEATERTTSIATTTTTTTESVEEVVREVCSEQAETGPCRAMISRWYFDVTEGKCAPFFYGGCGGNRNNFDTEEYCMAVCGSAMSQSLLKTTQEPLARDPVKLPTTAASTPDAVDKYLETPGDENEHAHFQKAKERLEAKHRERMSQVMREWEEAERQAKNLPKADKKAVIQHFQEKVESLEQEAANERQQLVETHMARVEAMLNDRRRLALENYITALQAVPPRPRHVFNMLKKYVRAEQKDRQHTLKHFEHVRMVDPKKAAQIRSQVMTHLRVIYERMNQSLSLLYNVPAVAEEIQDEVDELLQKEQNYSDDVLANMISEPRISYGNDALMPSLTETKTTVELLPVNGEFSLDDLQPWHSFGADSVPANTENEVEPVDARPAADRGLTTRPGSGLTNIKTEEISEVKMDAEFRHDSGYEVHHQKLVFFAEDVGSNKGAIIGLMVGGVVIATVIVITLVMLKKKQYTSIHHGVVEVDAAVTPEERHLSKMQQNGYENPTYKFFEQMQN
Outline: (§1)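 Monomer-rich Aβ40 (35 µM, supernatant after NaOH dissolution, sonication and ultracentrifugation) was incubated with 10 nM–100 µM compound in 20 mM phosphate buffer pH 7.4 (I 0.15 M), with 20 µM ThT and 0.007% NaN3, quiescent at 37 °C. Fluorescence (ex 440, em 480 nm) was read every 5 min. Lag time came from an empirical sigmoidal nonlinear-regression fit; mean ± SE of four independent experiments.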

[2] = target: Amyloid-beta precursor protein (Homo sapiens) (UniProt P05067); experiment: Inhibition of amyloid beta-40 aggregation (unknown origin) assessed as extension of lag phase of Abeta40 aggregation by ThT fluorescence assay; outline: as §1

Row | Structure (SMILES) | Activity [1] [%] | inhibition [2]
1 | OC[C@H]1O[C@@H](n2cc(COCC(COCc3cn([C@@H]4O[C@H](CO)[C@@H](O)[C@H](O)[C@H]4O)nn3)(COCc3cn([C@@H]4O[C@H](CO)[C@@H](O)[C@H](O)[C@H]4O)nn3)COCC(COCc3cn([C@@H]4O[C@H](CO)[C@@H](O)[C@H](O)[C@H]4O)nn3)(COCc3cn([C@@H]4O[C@H](CO)[C@@H](O)[C@H](O)[C@H]4O)nn3)COCc3cn([C@@H]4O[C@H](CO)[C@@H](O)[C@H](O)[C@H]4O)nn3)nn2)[C@H](O)[C@@H](O)[C@@H]1O | 28 | Dose-dependent effect
2 | OC[C@H]1O[C@@H](n2cc(COCC(COCc3cn([C@@H]4O[C@H](CO)[C@H](O)[C@H](O)[C@H]4O)nn3)(COCc3cn([C@@H]4O[C@H](CO)[C@H](O)[C@H](O)[C@H]4O)nn3)COCC(COCc3cn([C@@H]4O[C@H](CO)[C@H](O)[C@H](O)[C@H]4O)nn3)(COCc3cn([C@@H]4O[C@H](CO)[C@H](O)[C@H](O)[C@H]4O)nn3)COCc3cn([C@@H]4O[C@H](CO)[C@H](O)[C@H](O)[C@H]4O)nn3)nn2)[C@H](O)[C@@H](O)[C@H]1O | 28 | Dose-dependent effect
